Data published in ChEMBL document CHEMBL4689842, “EUbOPEN Chemogenomics Library wave 1” (2021).

System: Fibroblast
Assay: Multiplex assay against human fibroblast
Assay type: toxicity, cell-based
Method in brief: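 Cells stained live at seeding with Hoechst33342, BioTracker Green Microtubule Cytoskeleton Dye, MitoTracker Red and Annexin V Alexa Fluor 680 were imaged on a CQ1 microscope at 37°C and 5% CO2 after compound addition. Their classification by CellPathfinder machine-learning gating ran from Hoechst high-intensity objects versus normal cells, to healthy, pyknosed or fragmented nuclei among normal cells, to mitotic or apoptotic among pyknosed cells. Tubulin, mitochondrial-mass and membrane-permeability phenotypes are per cents of healthy-nucleus cells.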

[1] = 12 h, 1 µM, compound concentration 1 uM, replicate 1
[2] = 12 h, 1 µM, compound concentration 1 uM, replicate 2
[3] = 12 h, 10 µM, compound concentration 10 uM, replicate 1
[4] = 12 h, 10 µM, compound concentration 10 uM, replicate 2
[5] = 24 h, 1 µM, compound concentration 1 uM, replicate 1
[6] = 24 h, 1 µM, compound concentration 1 uM, replicate 2
[7] = 24 h, 10 µM, compound concentration 10 uM, replicate 1
[8] = 24 h, 10 µM, compound concentration 10 uM, replicate 2
[9] = 48 h, 1 µM, compound concentration 1 uM, replicate 1
[10] = 48 h, 1 µM, compound concentration 1 uM, replicate 2
[11] = 48 h, 10 µM, compound concentration 10 uM, replicate 1
[12] = 48 h, 10 µM, compound concentration 10 uM, replicate 2

O=C(c1cc2c(cc1F)OC(c1ccc(F)cc1)(c1ccc(Cl)cc1Cl)O2)N1CCOCC1 (configuration not stated)
Population Apoptotic (%) [1]: 51%
Population Fragmented Nuclei (%) [1]: 18%
Population Healthy Nuclei (%) [1]: 47%
Population Hoechst High Intensity Objects (%) [1]: 13%
Population Membrane Permeable-Phenotype (%) [1]: 19%
Population Mitochondria Different-Phenotype (%) [1]: 6%
Population Mitotic Cells (%) [1]: 48%
Population Normal (%) [1]: 86%
Population Pyknosed Nuclei (%) [1]: 34%
Population Tubulin-Different-Phenotype (%) [1]: 56%
Total Cell Count [1]: 112
Population Apoptotic (%) [2]: 50%
Population Healthy Nuclei (%) [2]: 68%
Population Hoechst High Intensity Objects (%) [2]: 7%
Population Membrane Permeable-Phenotype (%) [2]: 9%
Population Mitochondria Different-Phenotype (%) [2]: 12%
Population Mitotic Cells (%) [2]: 50%
Population Normal (%) [2]: 92%
Population Pyknosed Nuclei (%) [2]: 12%
Population Tubulin-Different-Phenotype (%) [2]: 15%
Total Cell Count [2]: 78
Population Apoptotic (%) [3]: 71%
Population Fragmented Nuclei (%) [3]: 31%
Population Healthy Nuclei (%) [3]: 29%
Population Hoechst High Intensity Objects (%) [3]: 12%
Population Membrane Permeable-Phenotype (%) [3]: 4%
Population Mitochondria Different-Phenotype (%) [3]: 43%
Population Mitotic Cells (%) [3]: 28%
Population Normal (%) [3]: 87%
Population Pyknosed Nuclei (%) [3]: 38%
Population Tubulin-Different-Phenotype (%) [3]: 17%
Total Cell Count [3]: 176
Population Fragmented Nuclei (%) [4]: 10%
Population Healthy Nuclei (%) [4]: 78%
Population Hoechst High Intensity Objects (%) [4]: 4%
Population Membrane Permeable-Phenotype (%) [4]: 47%
Population Mitochondria Different-Phenotype (%) [4]: 96%
Population Normal (%) [4]: 95%
Population Pyknosed Nuclei (%) [4]: 10%
Population Tubulin-Different-Phenotype (%) [4]: 100%
Total Cell Count [4]: 52
Population Apoptotic (%) [5]: 26%
Population Fragmented Nuclei (%) [5]: 17%
Population Healthy Nuclei (%) [5]: 61%
Population Hoechst High Intensity Objects (%) [5]: 18%
Population Membrane Permeable-Phenotype (%) [5]: 18%
Population Mitochondria Different-Phenotype (%) [5]: 12%
Population Mitotic Cells (%) [5]: 73%
Population Normal (%) [5]: 81%
Population Pyknosed Nuclei (%) [5]: 21%
Population Tubulin-Different-Phenotype (%) [5]: 50%
Total Cell Count [5]: 108
Population Apoptotic (%) [6]: 33%
Population Fragmented Nuclei (%) [6]: 5%
Population Healthy Nuclei (%) [6]: 88%
Population Hoechst High Intensity Objects (%) [6]: 10%
Population Membrane Permeable-Phenotype (%) [6]: 10%
Population Mitochondria Different-Phenotype (%) [6]: 15%
Population Mitotic Cells (%) [6]: 66%
Population Normal (%) [6]: 89%
Population Pyknosed Nuclei (%) [6]: 5%
Population Tubulin-Different-Phenotype (%) [6]: 21%
Total Cell Count [6]: 85
Population Apoptotic (%) [7]: 67%
Population Fragmented Nuclei (%) [7]: 32%
Population Healthy Nuclei (%) [7]: 32%
Population Hoechst High Intensity Objects (%) [7]: 12%
Population Membrane Permeable-Phenotype (%) [7]: 2%
Population Mitochondria Different-Phenotype (%) [7]: 81%
Population Mitotic Cells (%) [7]: 32%
Population Normal (%) [7]: 87%
Population Pyknosed Nuclei (%) [7]: 35%
Population Tubulin-Different-Phenotype (%) [7]: 16%
Total Cell Count [7]: 169
Population Apoptotic (%) [8]: 66%
Population Fragmented Nuclei (%) [8]: 8%
Population Healthy Nuclei (%) [8]: 62%
Population Hoechst High Intensity Objects (%) [8]: 6%
Population Membrane Permeable-Phenotype (%) [8]: 64%
Population Mitochondria Different-Phenotype (%) [8]: 100%
Population Mitotic Cells (%) [8]: 33%
Population Normal (%) [8]: 93%
Population Pyknosed Nuclei (%) [8]: 29%
Population Tubulin-Different-Phenotype (%) [8]: 100%
Total Cell Count [8]: 58
Population Apoptotic (%) [9]: 42%
Population Fragmented Nuclei (%) [9]: 31%
Population Healthy Nuclei (%) [9]: 50%
Population Hoechst High Intensity Objects (%) [9]: 11%
Population Membrane Permeable-Phenotype (%) [9]: 15%
Population Mitochondria Different-Phenotype (%) [9]: 11%
Population Mitotic Cells (%) [9]: 57%
Population Normal (%) [9]: 88%
Population Pyknosed Nuclei (%) [9]: 18%
Population Tubulin-Different-Phenotype (%) [9]: 43%
Total Cell Count [9]: 119
Population Apoptotic (%) [10]: 33%
Population Fragmented Nuclei (%) [10]: 18%
Population Healthy Nuclei (%) [10]: 73%
Population Hoechst High Intensity Objects (%) [10]: 12%
Population Membrane Permeable-Phenotype (%) [10]: 8%
Population Mitochondria Different-Phenotype (%) [10]: 5%
Population Mitotic Cells (%) [10]: 66%
Population Normal (%) [10]: 87%
Population Pyknosed Nuclei (%) [10]: 7%
Population Tubulin-Different-Phenotype (%) [10]: 37%
Total Cell Count [10]: 90
Population Apoptotic (%) [11]: 80%
Population Fragmented Nuclei (%) [11]: 33%
Population Healthy Nuclei (%) [11]: 42%
Population Hoechst High Intensity Objects (%) [11]: 14%
Population Membrane Permeable-Phenotype (%) [11]: 1%
Population Mitochondria Different-Phenotype (%) [11]: 70%
Population Mitotic Cells (%) [11]: 20%
Population Normal (%) [11]: 85%
Population Pyknosed Nuclei (%) [11]: 24%
Population Tubulin-Different-Phenotype (%) [11]: 6%
Total Cell Count [11]: 167
Population Apoptotic (%) [12]: 81%
Population Fragmented Nuclei (%) [12]: 34%
Population Healthy Nuclei (%) [12]: 56%
Population Hoechst High Intensity Objects (%) [12]: 12%
Population Membrane Permeable-Phenotype (%) [12]: 0%
Population Mitochondria Different-Phenotype (%) [12]: 90%
Population Mitotic Cells (%) [12]: 18%
Population Normal (%) [12]: 87%
Population Pyknosed Nuclei (%) [12]: 9%
Population Tubulin-Different-Phenotype (%) [12]: 3%
Total Cell Count [12]: 133

Cc1nc(N2CC[C@H](O)C2)ncc1-c1cc(C(F)(F)F)cc2[nH]ncc12
Population Apoptotic (%) [1]: 70%
Population Fragmented Nuclei (%) [1]: 32%
Population Healthy Nuclei (%) [1]: 49%
Population Hoechst High Intensity Objects (%) [1]: 12%
Population Membrane Permeable-Phenotype (%) [1]: 10%
Population Mitochondria Different-Phenotype (%) [1]: 6%
Population Mitotic Cells (%) [1]: 29%
Population Normal (%) [1]: 87%
Population Pyknosed Nuclei (%) [1]: 18%
Population Tubulin-Different-Phenotype (%) [1]: 7%
Total Cell Count [1]: 193
Population Apoptotic (%) [2]: 20%
Population Fragmented Nuclei (%) [2]: 42%
Population Healthy Nuclei (%) [2]: 33%
Population Hoechst High Intensity Objects (%) [2]: 40%
Population Membrane Permeable-Phenotype (%) [2]: 28%
Population Mitochondria Different-Phenotype (%) [2]: 28%
Population Mitotic Cells (%) [2]: 80%
Population Normal (%) [2]: 60%
Population Pyknosed Nuclei (%) [2]: 23%
Population Tubulin-Different-Phenotype (%) [2]: 50%
Total Cell Count [2]: 70
Population Apoptotic (%) [3]: 66%
Population Fragmented Nuclei (%) [3]: 24%
Population Healthy Nuclei (%) [3]: 61%
Population Hoechst High Intensity Objects (%) [3]: 15%
Population Membrane Permeable-Phenotype (%) [3]: 3%
Population Mitochondria Different-Phenotype (%) [3]: 7%
Population Mitotic Cells (%) [3]: 33%
Population Normal (%) [3]: 84%
Population Pyknosed Nuclei (%) [3]: 14%
Population Tubulin-Different-Phenotype (%) [3]: 4%
Total Cell Count [3]: 218
Population Apoptotic (%) [4]: 50%
Population Fragmented Nuclei (%) [4]: 68%
Population Healthy Nuclei (%) [4]: 21%
Population Hoechst High Intensity Objects (%) [4]: 22%
Population Membrane Permeable-Phenotype (%) [4]: 15%
Population Mitochondria Different-Phenotype (%) [4]: 15%
Population Mitotic Cells (%) [4]: 50%
Population Normal (%) [4]: 77%
Population Pyknosed Nuclei (%) [4]: 9%
Population Tubulin-Different-Phenotype (%) [4]: 15%
Total Cell Count [4]: 79
Population Apoptotic (%) [5]: 48%
Population Fragmented Nuclei (%) [5]: 29%
Population Healthy Nuclei (%) [5]: 47%
Population Hoechst High Intensity Objects (%) [5]: 12%
Population Membrane Permeable-Phenotype (%) [5]: 9%
Population Mitochondria Different-Phenotype (%) [5]: 9%
Population Mitotic Cells (%) [5]: 51%
Population Normal (%) [5]: 87%
Population Pyknosed Nuclei (%) [5]: 22%
Population Tubulin-Different-Phenotype (%) [5]: 12%
Total Cell Count [5]: 183
Population Apoptotic (%) [6]: 60%
Population Fragmented Nuclei (%) [6]: 45%
Population Healthy Nuclei (%) [6]: 30%
Population Hoechst High Intensity Objects (%) [6]: 35%
Population Membrane Permeable-Phenotype (%) [6]: 30%
Population Mitochondria Different-Phenotype (%) [6]: 7%
Population Mitotic Cells (%) [6]: 40%
Population Normal (%) [6]: 64%
Population Pyknosed Nuclei (%) [6]: 23%
Population Tubulin-Different-Phenotype (%) [6]: 23%
Total Cell Count [6]: 65
Population Apoptotic (%) [7]: 65%
Population Fragmented Nuclei (%) [7]: 22%
Population Healthy Nuclei (%) [7]: 63%
Population Hoechst High Intensity Objects (%) [7]: 15%
Population Membrane Permeable-Phenotype (%) [7]: 7%
Population Mitochondria Different-Phenotype (%) [7]: 3%
Population Mitotic Cells (%) [7]: 34%
Population Normal (%) [7]: 84%
Population Pyknosed Nuclei (%) [7]: 14%
Population Tubulin-Different-Phenotype (%) [7]: 3%
Total Cell Count [7]: 239
Population Apoptotic (%) [8]: 83%
Population Fragmented Nuclei (%) [8]: 67%
Population Healthy Nuclei (%) [8]: 22%
Population Hoechst High Intensity Objects (%) [8]: 24%
Population Membrane Permeable-Phenotype (%) [8]: 38%
Population Mitochondria Different-Phenotype (%) [8]: 30%
Population Mitotic Cells (%) [8]: 16%
Population Normal (%) [8]: 75%
Population Pyknosed Nuclei (%) [8]: 10%
Population Tubulin-Different-Phenotype (%) [8]: 46%
Total Cell Count [8]: 77
